Measurements of several laboratories.
Lines come from different studies, so protocols differ.
Cell line: MRC5
Effect on: cell growth or viability

COc1c2ccoc2c(OCC=C(C)C)c2oc(=O)ccc12 — IC50 (MTT; 24 h): > 100 µM
O=C(C=C[c-]1cccc1)c1ccc[nH]1.[Fe+2].c1cc[cH-]c1 — viability (MTT; 100 µM): ~100%
CC(C)=CCC/C(C)=C/COc1ccc2ccc(=O)oc2c1 — IC50 (MTT; 24 h): 68.9 µM
Cc1cn([C@@H]2C[C@H](O)[C@@H](CNC(=O)Nc3ccc(OCc4ccccc4)cc3)O2)c(=O)[nH]c1=O — CC50: > 50 µM
COc1ccc(CN2C[C@H]3CC[C@@H]4[C@]5(C)COC(C)(C)O[C@@H]5CC[C@@]4(C)[C@@H]3C[C@@H]2C2=CCOC2=O)cc1 — cell death (ATP luminescence; 25 µM, 72 h): 5.1%
COC(=O)N[C@H](C(=O)N1CCC[C@H]1c1nc(-c2ccc(-c3ccc(-c4c[nH]c([C@@H]5CCCN5C(=O)[C@@H](NC(=O)OC)C(C)C)n4)cc3)cc2)c[nH]1)C(C)C — CC50 (5 days): 29 µM
Cc1cn([C@@H]2C[C@H](O)[C@@H](CNC(=O)Nc3ccc(N4CCCCC4)cc3)O2)c(=O)[nH]c1=O — CC50: > 50 µM
CCCCN1C[C@H]2CC[C@@H]3[C@](C)(COC(C)=O)[C@H](OC(C)=O)CC[C@@]3(C)[C@@H]2C[C@@H]1C1=CCOC1=O — cell death (ATP luminescence; 25 µM, 72 h): -6%
